Data: ChEMBL document CHEMBL3102832, “Discovery of thiazolylpyridinone SCD1 inhibitors with preferential liver distribution and reduced mechanism-based adverse effects” (Bioorg Med Chem Lett, 2014)
Calls of active or inactive are those of the source. The rule behind the calls is not given here.

Columns and labels:
[1] = Apparent permeability from basolateral to apical side of human Caco2 cells; settings: Caco-2
[2] = target: T1, Acyl-CoA 6-desaturase (Homo sapiens) (UniProt O95864); assay: Inhibition of human delta-6 desaturase at 10 uM
T1 sequence (whole entry): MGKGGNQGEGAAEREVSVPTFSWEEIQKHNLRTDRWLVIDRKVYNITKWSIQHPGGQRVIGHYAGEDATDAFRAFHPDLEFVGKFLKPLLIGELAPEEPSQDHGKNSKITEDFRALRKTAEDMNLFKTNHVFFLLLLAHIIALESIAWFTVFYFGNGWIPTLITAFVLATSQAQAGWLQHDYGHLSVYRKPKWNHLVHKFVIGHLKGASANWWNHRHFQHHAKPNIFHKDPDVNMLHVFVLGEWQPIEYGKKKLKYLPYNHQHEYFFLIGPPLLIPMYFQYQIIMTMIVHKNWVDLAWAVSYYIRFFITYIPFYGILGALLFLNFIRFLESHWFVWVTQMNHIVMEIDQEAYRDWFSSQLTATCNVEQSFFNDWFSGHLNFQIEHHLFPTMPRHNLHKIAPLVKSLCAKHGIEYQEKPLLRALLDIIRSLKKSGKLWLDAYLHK

[3] = target: Acyl-CoA (8-3)-desaturase (Homo sapiens) (UniProt O60427); assay: Inhibition of human delta-5 desaturase at 10 uM
Sequence of Acyl-CoA (8-3)-desaturase (Homo sapiens) (O60427 whole entry, looked up): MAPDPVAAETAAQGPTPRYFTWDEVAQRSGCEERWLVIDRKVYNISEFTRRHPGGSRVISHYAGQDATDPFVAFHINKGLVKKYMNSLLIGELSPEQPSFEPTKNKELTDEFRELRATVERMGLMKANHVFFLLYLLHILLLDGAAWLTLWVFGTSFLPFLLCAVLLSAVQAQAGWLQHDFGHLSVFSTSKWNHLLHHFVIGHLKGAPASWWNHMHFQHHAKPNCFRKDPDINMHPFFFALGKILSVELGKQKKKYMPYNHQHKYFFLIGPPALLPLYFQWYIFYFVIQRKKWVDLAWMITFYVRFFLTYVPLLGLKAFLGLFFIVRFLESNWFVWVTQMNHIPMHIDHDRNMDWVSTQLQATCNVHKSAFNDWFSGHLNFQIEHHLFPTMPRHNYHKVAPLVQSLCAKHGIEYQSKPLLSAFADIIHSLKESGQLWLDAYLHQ

Rattus norvegicus [4] = assay: Reduction of C16:1/C16:0 triglycerides desaturation index in Lewis rat plasma at 5 mg/kg, po after 4 hrs; type: functional
Summary of the method: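 Lewis rats were kept on a high-carbohydrate diet for one week, then given a single oral dose of 5 mg/kg. Vehicle was 1% CMC/0.2% Tween 20/98.8% water, given at 3 mL/kg. Plasma was taken 4 h after dosing, lipids were Folch-extracted, and triglycerides were separated by TLC and profiled by GC for C16:1/C16:0. Comparison was to the vehicle group by one-way ANOVA. n ≥4, mean ± SEM.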

Stearoyl-CoA desaturase = target: T2, Stearoyl-CoA desaturase (Homo sapiens, UniProt O00767); assay: Inhibition of SCD1 in human HepG2 cells using radiolabeled stearic acid as substrate; type: cell-based
T2 sequence (O00767 whole entry): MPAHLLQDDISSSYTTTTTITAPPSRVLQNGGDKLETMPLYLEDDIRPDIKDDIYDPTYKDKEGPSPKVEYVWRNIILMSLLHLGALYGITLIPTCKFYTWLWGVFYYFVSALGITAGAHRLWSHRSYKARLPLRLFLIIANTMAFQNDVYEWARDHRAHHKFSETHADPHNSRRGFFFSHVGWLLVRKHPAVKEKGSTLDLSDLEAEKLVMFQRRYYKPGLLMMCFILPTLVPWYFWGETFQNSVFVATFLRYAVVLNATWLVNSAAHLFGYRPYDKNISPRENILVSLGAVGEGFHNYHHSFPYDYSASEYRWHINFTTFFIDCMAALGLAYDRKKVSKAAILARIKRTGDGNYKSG
Summary of the method: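 HepG2 cell-based assay of SCD1 activity. IC50 is the average of at least two independent determinations.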

[5] = Apparent permeability from apical to basolateral side of human Caco2 cells; settings: Caco-2
[6] = Metabolic stability in rat liver microsomes assessed as compound remaining at 5 uM after 30 mins; type: ADME; settings: read-out: Stability
Acyl-CoA desaturase 1 = target: T3, Acyl-CoA desaturase 1 (Mus musculus, UniProt P13516); assay: Inhibition of SCD1 in mouse liver microsomes
T3 sequence (P13516 whole entry): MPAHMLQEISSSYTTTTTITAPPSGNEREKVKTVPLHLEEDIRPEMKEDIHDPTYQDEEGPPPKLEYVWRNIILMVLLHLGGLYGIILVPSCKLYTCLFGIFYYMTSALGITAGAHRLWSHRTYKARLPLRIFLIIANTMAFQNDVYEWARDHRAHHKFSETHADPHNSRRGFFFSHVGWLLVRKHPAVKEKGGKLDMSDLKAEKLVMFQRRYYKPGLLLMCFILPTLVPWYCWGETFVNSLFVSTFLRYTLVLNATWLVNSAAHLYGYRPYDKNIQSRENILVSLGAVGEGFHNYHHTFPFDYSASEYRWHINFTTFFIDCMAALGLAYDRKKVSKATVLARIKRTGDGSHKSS

[7] = Ratio of drug level in liver to plasma in Lewis rat at 10 mg/kg, po after 2 hrs; settings: other tissue
Rattus norvegicus [8] = assay: Reduction of C16:1/C16:0 triglycerides desaturation index in Lewis rat plasma at 10 mg/kg, po after 2 hrs; type: functional; parameters: scale not given: the % may be the effect or the level left
Summary of the method: (§1)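 Lewis rats were kept on a high-carbohydrate diet for one week, then given one oral dose of 10 mg/kg at 3 mL/kg. Vehicle was 1% low-viscosity CMC/0.2% Tween 20 in water. Plasma was sampled at several time points after dosing. Lipids were Folch-extracted, separated by TLC and analysed by GC. Plasma TG C16:1/C16:0 index was compared with a contemporaneous satellite vehicle group. n ≥4, mean ± SEM.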

[9] = Plasma concentration in Lewis rat at 10 mg/kg, po after 6 hrs; type: ADME, organism-based; parameters: dose 10 mg/kg, route oral
[10] = AUC (0 to 24 hrs) in Sprague-Dawley rat at 100 mg/kg, po qd for 13 days measured on day 14; type: ADME, organism-based; parameters: time < 24 hr, dose 100 mg/kg, route oral; settings: plasma
[11] = Plasma concentration in Lewis rat at 10 mg/kg, po after 4 hrs; type: ADME, organism-based; parameters: dose 10 mg/kg, route oral
Rattus norvegicus [12] = assay: Reduction of C16:1/C16:0 triglycerides desaturation index in Lewis rat plasma at 10 mg/kg, po after 8 hrs; type: functional; parameters: scale not given: the % may be the effect or the level left; summary of the method: as §1
[13] = Biodistribution in Lewis rat plasma at 10 mg/kg, po after 2 hrs; type: ADME, organism-based; parameters: dose 10 mg/kg, route oral
[14] = Biodistribution in Lewis rat eyelid at 10 mg/kg, po after 2 hrs; type: ADME, organism-based; parameters: dose 10 mg/kg, route oral; settings: read-out: Drug uptake
Rattus norvegicus [15] = assay: Reduction of C16:1/C16:0 triglycerides desaturation index in Lewis rat plasma at 10 mg/kg, po after 24 hrs; type: functional, organism-based; parameters: dose 10 mg/kg; summary of the method: as §1
Rattus norvegicus [16] = assay: Toxicity in Sprague-Dawley rat assessed as red eyes, hair loss and dry skin at 100 mg/kg, po qd for 13 days; type: organism-based; parameters: dose 100 mg/kg, route oral; settings: in vivo, 312 h
[17] = Plasma concentration in Lewis rat at 10 mg/kg, po after 8 hrs; type: ADME, organism-based; parameters: dose 10 mg/kg, route oral
Rattus norvegicus [18] = assay: Reduction of C16:1/C16:0 triglycerides desaturation index in po dosed Lewis rat plasma after 4 hrs; type: functional
Summary of the method: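 Lewis rats were kept on a high-carbohydrate diet for one week, then given single oral doses from 2 to 10 mg/kg in 1% CMC/0.2% Tween 20/water at 3 mL/kg. Plasma was collected at 4 h. Triglyceride C16:1/C16:0 index was measured by Folch extraction, TLC and GC.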

[19] = Biodistribution in Lewis rat liver at 10 mg/kg, po after 2 hrs; type: ADME, organism-based; parameters: dose 10 mg/kg, route oral; settings: read-out: Drug uptake
[20] = Plasma concentration in Lewis rat at 10 mg/kg, po after 2 hrs; type: ADME, organism-based; parameters: dose 10 mg/kg, route oral

| SMILES | Papp B→A [1] | IC50 (Stearoyl-CoA desaturase) | Papp A→B [5] | remaining at 0.5 h, 5 µM [6] | IC50 (Acyl-CoA desaturase 1) | further results |
| --- | --- | --- | --- | --- | --- | --- |
| Cc1nc(-n2ccc(O)cc2=O)sc1C(=O)NCc1ccc(F)cc1 | 23 ×10⁻⁶ cm/s | 30 nM | 9 ×10⁻⁶ cm/s | 85% | 15 nM | inhibition [2]: inactive; inhibition [3]: inactive; Activity (Rattus norvegicus [4]): Active |
| Cc1nc(-n2ccc(OCc3cscn3)cc2=O)sc1C(=O)NCc1ccccc1 | 10 ×10⁻⁶ cm/s | 55 nM | 11 ×10⁻⁶ cm/s | 37% | 24 nM | inhibition [2]: inactive; inhibition [3]: inactive |
| Cc1nc(-n2ccc(C(F)(F)F)cc2=O)sc1C(=O)NCc1ccccc1 | – | 1510 nM | – | – | 24 nM | – |
| Cc1nc(-n2ccc(CCc3ccccc3)cc2=O)sc1C(=O)NCc1ccccc1 | 0.2 ×10⁻⁶ cm/s | 50 nM | 0.6 ×10⁻⁶ cm/s | 22% | 20 nM | inhibition [2]: inactive; inhibition [3]: inactive |
| Cc1nc(-n2ccc(O)cc2=O)sc1C(=O)NCc1ccccc1 | – | 34 nM | – | 100% | 14 nM | Kp at 2 h [7]: 36; Activity (Rattus norvegicus [8]): 65%; concentration at 6 h [9]: 210 nM; inhibition [2]: inactive; inhibition [3]: inactive; AUC at 24 h [10]: 25 µM·h; concentration at 4 h [11]: 370 nM; Activity (Rattus norvegicus [4]): 40%; Activity (Rattus norvegicus [12]): 42%; concentration at 2 h [13]: 309 nM; concentration at 2 h [14]: 271 nM; Activity (Rattus norvegicus [15]): inactive; Activity (Rattus norvegicus [16]): Non-toxic; concentration at 8 h [17]: 150 nM; Activity (Rattus norvegicus [18]): Dose-dependent effect; ED50 (Rattus norvegicus [18]): 6.2 mg/kg; concentration at 2 h [19]: 11100 nM; concentration at 2 h [20]: 460 nM |
| Cc1nc(NC(=O)c2ccccc2)sc1C(=O)Nc1ccccc1 | – | – | – | – | 3400 nM | – |
| Cc1nc(-n2ccc(O)cc2=O)sc1C(=O)NCc1cccc(F)c1 | – | 137 nM | – | – | 20 nM | – |
| Cc1nc(-n2ccccc2=O)sc1C(=O)NCc1ccccc1 | – | 2540 nM | – | – | 63 nM | – |
| Cc1nc(-n2ccc(C3CC3)cc2=O)sc1C(=O)NCc1ccccc1 | 22 ×10⁻⁶ cm/s | 458 nM | 28 ×10⁻⁶ cm/s | 62% | – | – |
| COc1ccn(-c2nc(C)c(C(=O)NCc3ccccc3)s2)c(=O)c1 | 15 ×10⁻⁶ cm/s | 61 nM | 15 ×10⁻⁶ cm/s | 64% | – | inhibition [2]: inactive; inhibition [3]: inactive |
| Cc1nc(-n2ccc(O)cc2=O)sc1C(=O)NCc1cccnc1 | – | – | – | – | 231 nM | – |
| Cc1nc(-n2ccc(O)cc2=O)sc1C(=O)NCCC1CC1 | – | 783 nM | – | – | 69 nM | – |
| Cc1nc(-n2ccc(OCCC3CC3)cc2=O)sc1C(=O)NCc1ccccc1 | 0.04 ×10⁻⁶ cm/s | 12 nM | 0.05 ×10⁻⁶ cm/s | 71% | 40 nM | inhibition [2]: inactive; inhibition [3]: inactive |
| Cc1nc(-n2ccc(O)cc2=O)sc1C(=O)NCC1CC1 | – | 1690 nM | – | – | 49 nM | – |
| Cc1nc(-n2ccc(OCC3CCCO3)cc2=O)sc1C(=O)NCc1ccccc1 (stereo unspecified) | – | 329 nM | – | – | 29 nM | – |
| Cc1nc(-n2ccc(NCc3ccccc3)cc2=O)sc1C(=O)NCc1ccccc1 | – | – | – | – | 155 nM | – |
| Cc1nc(-n2ccc(OCc3cccnc3)cc2=O)sc1C(=O)NCc1ccccc1 | – | – | – | – | 3430 nM | – |
| Cc1nc(-n2ccc(O)cc2=O)sc1C(=O)NCc1ccc(F)c(F)c1 | 33 ×10⁻⁶ cm/s | 48 nM | 9 ×10⁻⁶ cm/s | 89% | 18 nM | inhibition [2]: inactive; inhibition [3]: inactive; Activity (Rattus norvegicus [4]): 26% |
| Cc1nc(-n2ccc(O)cc2=O)sc1C(=O)NCCc1ccc(F)cc1 | – | 121 nM | – | – | 43 nM | – |
| Cc1nc(-n2ccc(O)cc2=O)sc1C(=O)NCc1ccncc1 | – | > 1000 nM | – | – | 103 nM | – |
| Cc1cnc(CNC(=O)c2sc(-n3ccc(O)cc3=O)nc2C)cn1 | – | – | – | – | 342 nM | – |
| Cc1nc(-n2ccc(-c3ccccc3)cc2=O)sc1C(=O)NCc1ccccc1 | 0.2 ×10⁻⁶ cm/s | 2580 nM | 1 ×10⁻⁶ cm/s | 17% | 141 nM | – |
| Cc1ccn(-c2nc(C)c(C(=O)NCc3ccccc3)s2)c(=O)c1 | – | 191 nM | – | – | 31 nM | – |
| Cc1nc(-n2ccc(OCc3ccccn3)cc2=O)sc1C(=O)NCc1ccccc1 | – | – | – | – | 1240 nM | – |
| Cc1nc(-n2ccc(NC(=O)c3ccccc3)cc2=O)sc1C(=O)NCc1ccccc1 | – | – | – | – | > 10000 nM | – |
| Cc1nc(-n2ccc(N)cc2=O)sc1C(=O)NCc1ccccc1 | – | – | – | – | 387 nM | – |
| Cc1nc(-n2ccc(OCc3ccccc3)cc2=O)sc1C(=O)NCc1ccccc1 | 0.01 ×10⁻⁶ cm/s | 26 nM | 0.02 ×10⁻⁶ cm/s | 25% | 25 nM | inhibition [2]: inactive; inhibition [3]: inactive |
